From PubChem BioAssay
IMP-1 inh: inhibitors of Pseudomonas aeruginosa IMP-1 metallo-beta-lactamase | purified IMP-1, nitrocefin hydrolysis, epi-absorbance fluorescence | inhibition, % at 5.6 µM | hit rate 0.45% among 290,000;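 active = inhibition above the mean plus 3 SD of all compounds in the same screening run, cut at about 4.5% in these data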;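 note: 0% = IMP-1 with DMSO and 100% = DMSO wells lacking enzyme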
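assay system = purified recombinant IMP-1 metallo-beta-lactamase enzyme | schedule = 15 min preincubation plus 25 min reaction at 25 °C | signal = Epi-absorbance fluorescence, 480 nm excitation, 530 nm emission | read-out basis = percent inhibition from optical density relative to buffer-blank wells | controls = IMP-1 with DMSO as 0%, enzyme-free DMSO as 100%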
Fh CTSL1 inh: cathepsin L1 inhibition, PFM18AAP counter-screen; hit rate 0.49% among 300,000; AID 1906; inhibition, % at 5.96 µM; recombinant F. hepatica cathepsin L1, Z-Leu-Arg-MCA fluorescence;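 active = inhibition above the mean of all tested compounds plus 3 SD, set per screening campaign, cut at about 17% in these data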;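 note: 0% = plate median of test compound wells and 100% = 1 µM Z-Phe-Ala-diazomethylketone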
M18AAP inhibitor: PfM18AAP enzyme inhibition. inhibition, % at 7.35 µM. recombinant PfM18AAP, H-Glu-NHMec fluorogenic cleavage. hit rate 1.2% among 290,000. AID 1822;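 active = inhibition above the campaign mean inhibition over all tested compounds plus 3 SD, cut at about 28% in these data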;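 note: 0% = plate median of test compound wells and 100% = 2 mM ZnCl2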
VIM-2 inh: inhibitors of Pseudomonas aeruginosa VIM-2 metallo-beta-lactamase. inhibition, % at 5.6 µM. hit rate 0.89% among 290,000. purified VIM-2, nitrocefin hydrolysis, epi-absorbance fluorescence;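 active = inhibition above the mean of all tested compounds plus 3 SD, cutoff set per screening run, cut at about 7.5% in these data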;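 note: red hydrolysis product quenches plate fluorescence so inhibitors raise well fluorescence; 0% = enzyme with DMSO and 100% = DMSO without enzyme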
* = called active by the depositor. An excerpt weighted towards active compounds, which were near 2.7% of everything screened.

What do the screens show for `O=C1N=c2ccccc2=C1c1sc(Nc2ccc(O)cc2)nc1O`?
IMP-1 inh: 5.1*; M18AAP inhibitor: 4; VIM-2 inh: -4

How did COc1ccc(CC(=O)Nc2cccc(-c3ccc4nnc(C)n4n3)c2)cc1 do in these assays?
IMP-1 inh: -3; Fh CTSL1 inh: -2; M18AAP inhibitor: -1; VIM-2 inh: 4

Results for CCC(C)n1ncn(-c2ccc(N3CCN(c4ccc(OCC5COC(Cn6cncn6)(c6ccc(Cl)cc6Cl)O5)cc4)CC3)cc2)c1=O (stereo not given) ?
IMP-1 inh: -3; Fh CTSL1 inh: 11; M18AAP inhibitor: -4; VIM-2 inh: -4

How did O=C(CCc1c[nH]c2ccccc12)N1CCN(c2ccc(O)cc2)CC1 do in these assays?
IMP-1 inh: -4; Fh CTSL1 inh: -4; M18AAP inhibitor: 31*; VIM-2 inh: 1

What do the screens show for `O=C(O)C1C2C=CC3(O2)C1C(=O)N1c2ccccc2C2OCCC2C13` (stereo not given)?
IMP-1 inh: 1; Fh CTSL1 inh: -7; M18AAP inhibitor: -14; VIM-2 inh: 11*

What do the screens show for `COc1ccc(C2CC(c3ccccc3)=NN2C(=O)COC(=O)CNC(=O)c2ccccc2)cc1` (stereo not given)?
IMP-1 inh: -2; Fh CTSL1 inh: 31*; M18AAP inhibitor: -1; VIM-2 inh: -6

Results for COc1cccc(C(=O)NCC(=O)OCc2ccc(F)cc2Cl)c1 ?
IMP-1 inh: -3; Fh CTSL1 inh: -11; M18AAP inhibitor: 2; VIM-2 inh: 0

How did COc1ccc(-c2cc(C(=O)c3c(N)n(C)c(=O)n(C)c3=O)c3ccccc3n2)cc1 do in these assays?
IMP-1 inh: -6; Fh CTSL1 inh: -3; M18AAP inhibitor: -2; VIM-2 inh: -3

What do the screens show for `CCOC(=O)Cc1nnc(NC(=O)CSc2ccc(C)cc2)s1`?
IMP-1 inh: -2; Fh CTSL1 inh: 0; M18AAP inhibitor: -2; VIM-2 inh: 0

How did COC(=O)CN=Cc1c(C)[nH]n(-c2ccccc2)c1=O do in these assays?
IMP-1 inh: -4; Fh CTSL1 inh: 3; M18AAP inhibitor: -16; VIM-2 inh: -3

What do the screens show for `COc1ccc(OC)c2nc(-c3ccc4c(c3)OCO4)ccc12`?
IMP-1 inh: -5; Fh CTSL1 inh: -2; M18AAP inhibitor: -3; VIM-2 inh: -2

What do the screens show for `C/C(CC1CC(COCCC(C)C)OC1=O)=N\NC(N)=S` (stereo not given)?
IMP-1 inh: -1; Fh CTSL1 inh: 21*; M18AAP inhibitor: 10; VIM-2 inh: -8

How did Cc1cc(=O)oc2cc(OCC(O)Cn3ccnc3)ccc12 (stereo not given) do in these assays?
IMP-1 inh: -2; Fh CTSL1 inh: -1; M18AAP inhibitor: -13; VIM-2 inh: 10*

What do the screens show for `CCOC(=O)CC(=O)CSc1nc(-c2cccnc2)ccc1C#N`?
IMP-1 inh: 5.3*; Fh CTSL1 inh: 1; M18AAP inhibitor: 16; VIM-2 inh: 0

What do the screens show for `CCOc1ccc(-n2cc(C(=O)Nc3cccc(C)n3)c3cc(OC)c(OC)cc3c2=O)cc1`?
IMP-1 inh: 0; Fh CTSL1 inh: 1; M18AAP inhibitor: -2; VIM-2 inh: -1

How did CCOC(=O)c1cnc(-n2nc(C)cc2C)nc1NC do in these assays?
IMP-1 inh: -4; Fh CTSL1 inh: 0; M18AAP inhibitor: 1; VIM-2 inh: 8.1*

What do the screens show for `COc1cc(C(=O)N/N=C(\C)Cn2nc([N+](=O)[O-])cc2C)ccc1O`?
IMP-1 inh: -5; Fh CTSL1 inh: -2; M18AAP inhibitor: -2; VIM-2 inh: -3

How did O=c1c2c3c(sc2nc2sc(CN4CCOCC4)cn12)CCCC3 do in these assays?
IMP-1 inh: -2; M18AAP inhibitor: 1; VIM-2 inh: -1

What do the screens show for `CCOC(=O)c1oc2ccccc2c1NC(=O)c1ccco1`?
IMP-1 inh: 0; Fh CTSL1 inh: 8; M18AAP inhibitor: -1; VIM-2 inh: 3

What do the screens show for `CCN1C(=O)c2cccc3c(S(=O)(=O)Nc4ccc(O)c(C(=O)O)c4)ccc1c23`?
IMP-1 inh: -3; Fh CTSL1 inh: 3; M18AAP inhibitor: 9; VIM-2 inh: 8.2*

What do the screens show for `Cn1c2ccccc2c2nnc(SCC(=O)Nc3cccc(C(=O)O)c3)nc21`?
IMP-1 inh: -2; Fh CTSL1 inh: -1; M18AAP inhibitor: 7; VIM-2 inh: 5

What do the screens show for `CC(=O)NN1C(=O)c2ccc(Oc3cccc([N+](=O)[O-])c3)cc2C1=O`?
IMP-1 inh: 6.0*; Fh CTSL1 inh: -1; M18AAP inhibitor: 11; VIM-2 inh: 6

Results for CCOc1ccc(N2C(=O)C3Sc4[nH]c(=O)sc4C(/C=C/c4ccccc4)C3C2=O)cc1 (stereo not given) ?
IMP-1 inh: 8.0*; Fh CTSL1 inh: -1; M18AAP inhibitor: 3; VIM-2 inh: 0

Results for Cc1ccc(NC(=S)NCCc2ccccc2)nc1 ?
IMP-1 inh: -5; Fh CTSL1 inh: 2; M18AAP inhibitor: 29*; VIM-2 inh: -8

How did CCOc1ccc(Nc2nc(N)nc(CSC(=S)N3CCOCC3)n2)cc1 do in these assays?
IMP-1 inh: -1; Fh CTSL1 inh: 18*; M18AAP inhibitor: -6; VIM-2 inh: 1

What do the screens show for `Cc1ccc2c(CSc3nnc(N)s3)cc(=O)oc2c1`?
IMP-1 inh: -3; Fh CTSL1 inh: 1; M18AAP inhibitor: 5; VIM-2 inh: -2

Results for Cc1ccc(C)c2[nH]c(=O)c(CN(Cc3ccc4c(c3)OCO4)Cc3nnnn3Cc3ccco3)cc12 ?
IMP-1 inh: 0; Fh CTSL1 inh: 0; M18AAP inhibitor: 32*; VIM-2 inh: 1

What do the screens show for `Cc1ccccc1-n1c(SCC(=O)N2CCOCC2)nc(O)c(Cc2ccccc2)c1=O`?
IMP-1 inh: 5.2*; Fh CTSL1 inh: -3; M18AAP inhibitor: 0; VIM-2 inh: -1

Results for CCc1cc(=O)oc2cc(OCC(=O)NCc3ccccn3)ccc12 ?
IMP-1 inh: -2; Fh CTSL1 inh: 1; M18AAP inhibitor: 2; VIM-2 inh: 1

Results for Cc1oc2cc(Br)c(O)c(Br)c2c1-c1ccccc1 ?
IMP-1 inh: -3; Fh CTSL1 inh: -1; M18AAP inhibitor: 9; VIM-2 inh: -4

Results for C#CCOCCOCCOCCNc1nc(N2CCN(C(=O)[C@H]([C@@H](C)CC)n3cc([C@@H](N)CO)nn3)CC2)nc(N2CCN(C(=O)[C@H](CCCCN)n3cc([C@@H](N)C(C)CC)nn3)CC2)n1 (stereo not given in full) ?
IMP-1 inh: 14*; Fh CTSL1 inh: 4; M18AAP inhibitor: 6; VIM-2 inh: -1

What do the screens show for `Cc1cc(/C=N/NC(=O)C(=O)NCc2ccccn2)c(C)n1-c1ccccc1`?
IMP-1 inh: -5; Fh CTSL1 inh: 5; M18AAP inhibitor: 18; VIM-2 inh: -6

How did CCOC(=O)c1ccccc1NC(=O)COC(=O)CCC(=O)c1ccccc1 do in these assays?
IMP-1 inh: -4; Fh CTSL1 inh: -55; M18AAP inhibitor: -4; VIM-2 inh: -6

How did CSc1nc(NCc2ccccc2)c2c3c(sc2n1)CN(C)CC3 do in these assays?
IMP-1 inh: 0; Fh CTSL1 inh: 2; M18AAP inhibitor: 5; VIM-2 inh: 4

Results for Cc1ccc(N/C(CSC(N)=O)=N\S(=O)(=O)c2ccc(C)cc2)cc1 ?
IMP-1 inh: 5.0*; Fh CTSL1 inh: -5; M18AAP inhibitor: -1; VIM-2 inh: -1

What do the screens show for `COC(=O)c1cnc(SCc2ccc([N+](=O)[O-])cc2)n1C`?
IMP-1 inh: -2; Fh CTSL1 inh: 1; M18AAP inhibitor: -3; VIM-2 inh: -1
